Source: ChEMBL document CHEMBL4837188, “Identification of Novel Tricyclic Benzo[1,3]oxazinyloxazolidinones as Potent Antibacterial Agents with Excellent Pharmacokinetic Profiles against Drug-Resistant Pathogens” (J Med Chem, 2021)
Values after ≈ are worked out from the molar mass of the structure shown.

Experiments:
[1] = AUC (0 to infinity) in BALB/c mouse at 1 mg/kg, iv measured upto 24 hrs by LC-MS/MS analysis; assay type: ADME, organism-based; parameters: route intravenous, dose 1 mg/kg, time <=24; conditions: in vivo
Summary of the method: (§1)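 Female BALB/c mice, 16−21 g, three per route. Oral dosing at 10 mg/kg as a 5 mg/mL suspension in 0.5% carboxymethyl cellulose. IV dosing at 1 mg/kg as a 1 mg/mL solution in 10% DMSO/50% PEG400/40% water. Blood sampled 15 min to 24 h after oral dosing and 5 min to 24 h after iv. LC/MS/MS quantification in ESI positive mode. Noncompartmental analysis; F = (AUCpo×dose_iv)/(AUCiv×dose_po)×100%.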

[2] = Metabolic stability in CD-1 mouse liver microsomes incubated for 30 mins by LC-MS analysis; assay type: ADME, Microsome; conditions: CD-1, mouse, liver microsomes, read-out: Stabilty
Summary of the method: (§2)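 Microsomes from male CD-1 mouse or pooled human, 1 mg/mL protein in 0.05 M phosphate buffer pH 7.4. Compound at final 0.1 μM with DMSO cosolvent. Incubated at 37 °C with 1 mM NADPH, or with buffer in place of NADPH. Sampled at 0 and 30 min and quenched with acetonitrile. LC−MS measurement; substrate remaining at 30 min normalized to time zero.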

[3] = Oral bioavailability in BALB/c mouse at 10 mg/kg measured upto 24 hrs by LC-MS/MS analysis; assay type: ADME, organism-based; conditions: in vivo; summary of the method: as §1
[4] = Elimination half life in BALB/c mouse at 10 mg/kg, po measured upto 24 hrs by LC-MS/MS analysis; assay type: ADME, organism-based; conditions: in vivo, read-out: beta t1/2 (converted); summary of the method: as §1
[5] = biological target: T1, Amine oxidase [flavin-containing] B (Homo sapiens, UniProt P27338); experiment: Inhibition of MAO-B (unknown origin) using kynuramine as substrate preincubated for 5 mins with substrate followed by enzyme addition and measured after 15 mins by LC-MS/MS analysis
T1 sequence (P27338 whole entry): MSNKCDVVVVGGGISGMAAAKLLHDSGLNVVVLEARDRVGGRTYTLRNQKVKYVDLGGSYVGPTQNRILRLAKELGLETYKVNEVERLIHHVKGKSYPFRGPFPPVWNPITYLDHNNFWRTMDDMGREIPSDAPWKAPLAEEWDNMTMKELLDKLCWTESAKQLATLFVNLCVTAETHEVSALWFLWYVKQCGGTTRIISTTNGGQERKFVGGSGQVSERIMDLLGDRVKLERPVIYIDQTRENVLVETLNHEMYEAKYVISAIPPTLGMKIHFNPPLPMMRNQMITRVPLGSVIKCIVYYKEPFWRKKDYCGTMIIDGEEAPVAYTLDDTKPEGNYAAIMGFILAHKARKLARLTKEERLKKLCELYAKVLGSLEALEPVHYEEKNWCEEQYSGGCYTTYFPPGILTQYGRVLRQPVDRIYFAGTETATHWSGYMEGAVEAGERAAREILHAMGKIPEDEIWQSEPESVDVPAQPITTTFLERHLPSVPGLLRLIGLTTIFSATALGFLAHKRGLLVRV
Summary of the method: (§3)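 Recombinant MAO-A (0.01 mg/mL working solution) or MAO-B (0.04 mg/mL working solution) in phosphate buffer. Kynuramine 40 μM working solution. Compound or DMSO preincubated with substrate for 5 min at 37 °C; enzyme then added and incubated 15 min at 37 °C. Reaction quenched. Product 4-hydroxyquinoline (printed as 4-hydroxyquinolinol) measured by LC−MS/MS. Six concentrations in 4-fold dilutions; IC50 from % inhibition versus vehicle.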

Vero = experiment: Cytotoxicity against african green monkey Vero cells after 48 hrs by MTT assay; assay type: cell-based; conditions: Chlorocebus sabaeus
Summary of the method: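 Vero cells grown in RPMI1640 with 10% FBS at 37 °C, 5% CO2. Cells diluted to 4 × 10⁵ cells/mL. Compounds given as three-fold serial dilutions, final 64−0.26 μg/mL, for 48 h at 37 °C. Monolayers washed with warm HBSS, then MTT added for 4 h. Absorbance read at 492 nm.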

[6] = test system: Staphylococcus epidermidis; experiment: Antibacterial activity against methicillin resistant Staphylococcus epidermidis assessed as bacterial growth inhibition after 18 hrs by broth microdilution method; assay type: functional
[7] = Metabolic stability in CD-1 mouse liver microsomes assessed as substrate remaining in presence of NADPH incubated for 30 mins by LC-MS analysis; assay type: ADME, Microsome; conditions: read-out: Stabilty; summary of the method: as §2
Staphylococcus capitis = experiment: Antibacterial activity against linezolid resistant Staphylococcus capitis assessed as bacterial growth inhibition after 18 hrs by broth microdilution method; assay type: functional
Enterococcus faecalis = experiment: Antibacterial activity against linezolid resistant Enterococcus faecalis assessed as bacterial growth inhibition after 18 hrs by broth microdilution method; assay type: functional
[8] = Apparent volume of distribution in BALB/c mouse at 1 mg/kg, iv measured upto 24 hrs by LC-MS/MS analysis; assay type: ADME, organism-based; conditions: in vivo, read-out: Vz; summary of the method: as §1
[9] = biological target: T2, Amine oxidase [flavin-containing] A (Homo sapiens, UniProt P21397); experiment: Inhibition of MAO-A (unknown origin) using kynuramine as substrate preincubated for 5 mins with substrate followed by enzyme addition and measured after 15 mins by LC-MS/MS analysis; summary of the method: as §3
T2 sequence (P21397 whole entry): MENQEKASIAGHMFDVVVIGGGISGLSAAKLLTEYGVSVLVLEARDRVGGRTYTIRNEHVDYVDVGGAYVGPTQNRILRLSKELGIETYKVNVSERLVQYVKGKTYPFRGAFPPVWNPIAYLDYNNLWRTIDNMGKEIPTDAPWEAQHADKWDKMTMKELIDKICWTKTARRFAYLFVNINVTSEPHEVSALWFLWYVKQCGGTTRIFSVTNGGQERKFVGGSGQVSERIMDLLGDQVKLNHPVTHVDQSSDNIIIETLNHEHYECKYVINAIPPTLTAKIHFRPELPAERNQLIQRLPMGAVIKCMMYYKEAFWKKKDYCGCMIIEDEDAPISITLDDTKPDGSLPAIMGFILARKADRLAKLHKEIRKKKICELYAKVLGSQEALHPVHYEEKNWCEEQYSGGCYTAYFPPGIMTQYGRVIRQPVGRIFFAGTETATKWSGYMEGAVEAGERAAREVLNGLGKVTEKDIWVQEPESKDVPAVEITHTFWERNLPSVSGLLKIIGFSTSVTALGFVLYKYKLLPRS

Bacillus subtilis = experiment: Antibacterial activity against Bacillus subtilis 168 assessed as inhibition of bacterial growth incubated for 18 hrs by broth microdilution method; assay type: functional
Summary of the method: (§4)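 Broth microdilution in 96-well plates. Media: cation-adjusted Mueller−Hinton broth for S. aureus, brain heart infusion for VRE, Mueller−Hinton broth for the other strains. Incubated at 37 °C for 18 h, then A600 read. Percent growth inhibition calculated against 1% DMSO vehicle.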

Staphylococcus aureus [10] = experiment: Antibacterial activity against vancomycin intermediate Staphylococcus aureus assessed as bacterial growth inhibition after 18 hrs by broth microdilution method; assay type: functional
Staphylococcus aureus [11] = experiment: Antibacterial activity against methicillin resistant Staphylococcus aureus assessed as bacterial growth inhibition after 18 hrs by broth microdilution method; assay type: functional
[12] = Cmax in BALB/c mouse at 1 mg/kg, iv measured upto 24 hrs by LC-MS/MS analysis; assay type: ADME, organism-based; parameters: route intravenous, dose 1 mg/kg, time <=24; conditions: in vivo; summary of the method: as §1
[13] = Metabolic stability in pooled human liver microsomes assessed as substrate remaining in presence of NADPH incubated for 30 mins by LC-MS analysis; assay type: ADME, Microsome; conditions: read-out: Stabilty; summary of the method: as §2
Escherichia coli = experiment: Antibacterial activity against Escherichia coli 25922 assessed as inhibition of bacterial growth incubated for 18 hrs by broth microdilution method; assay type: functional; conditions: ATCC 25922; summary of the method: as §4

CC(=O)NC[C@@H]1OC(=O)N2Cc3cc(-c4ccc(C#N)nc4)c(F)cc3O[C@@H]12
AUC(0-inf) [1]: 6160 ng·h/mL | remaining at 0.5 h [2]: 108% | bioavailability [3]: 128% | half-life [4]: 3.76 h | IC50 [5]: 6.07 µM | IC50 (Vero): > 64 µg/mL | MIC [6]: 1 µg/mL (≈ 2.62 µM) | remaining at 0.5 h [7]: 95.5% | MIC (Staphylococcus capitis): 2 µg/mL (≈ 5.23 µM) | MIC (Enterococcus faecalis): 1 µg/mL (≈ 2.62 µM) | Vd [8]: 0.762 L/kg | IC50 [9]: > 50 µM | MIC (Bacillus subtilis): 0.125 µg/mL (≈ 0.327 µM) | MIC (Staphylococcus aureus [10]): 0.25 µg/mL (≈ 0.654 µM) | MIC (Staphylococcus aureus [11]): 0.25 µg/mL (≈ 0.654 µM) | Cmax [12]: 1790 ng/mL | remaining at 0.5 h [13]: 118% | MIC (Escherichia coli): > 64 µg/mL
